In the library only some 7.1% were active in any assay of this set; here they are far more common.
bCat KO growth: primary screen for growth suppressors in beta-catenin knockout HCT116 cells (colon tumor, human) | HCT116 beta-catenin knockout viability, CellTiter-Glo, 60 h; stronger effect = lower value | viability, % at 10 µM | 140,000 compounds, 1.5% hits;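 active = viability at or under a set limit, the compound median less 4 SD, cut at about 6% in these data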;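 note: 0% = Hyamine 1622 control at 20 µM and 100% = untreated cell control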
H69AR inhibit: proliferation blockers of H69AR lung cancer cells, primary screen, cell-based, human, 86K library. AID 598, 2007. viability, % at 10 µM. 85,000 compounds, 6% hits. H69AR lung tumor viability, ATP luminescence, 72 h; stronger effect = lower value;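 active = viability at or below 40%; inactive = viability above 40%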;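 note: multidrug resistant small cell line overexpressing MRP-1 efflux transporter; 100% = mean luminescence of untreated control wells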
Fibroblast inh: antiproliferative effect on LL 47 fibroblasts – human, LL 47 cells, CellTiter-Glo luminescence, primary screen | LL 47 human lung fibroblast viability, ATP luminescence; stronger effect = lower value | viability, % at 10 µM | 85,000 compounds, 1.1% hits | AID 719, 2007;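 active = viability at or below 50% in the single dose screen; inactive = viability above 50%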;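 note: compound exposure lasted 72 h before the ATP readout; 100% = median luminescence of untreated cell-only wells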
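Signal: luminescent ATP detection, CellTiter-Glo; assay system: LL 47 human lung fibroblasts; input: 1,150 cells/well; incubation: overnight cell rest, 72 h compound treatment at 37 °C; measure: % viability versus median cells-only luminescence; medium: IMEM growth medium with 15% fetal bovine serum; dosing: compound addition at 0.1% DMSO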
HUVEC inhibit: inhibitors of HUVEC proliferation, primary screen, cell-based, 384-well; viability, % at 10 µM (by protocol); AID 648, 2007; 86,000 compounds, 1.1% hits; CellTiter-Glo luminescence, 72 h; stronger effect = lower value;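 active = viability at or below 30%; inactive = viability above 30%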;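 note: 100% = median luminescence of DMSO-only cell control wells on each plate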
Cav32 inh: Cav3.2 calcium influx blockers – cell-based, Fluo-4 calcium fluorescence, FDSS, MLSMR library, primary screen; Voltage-dependent T-type calcium channel subunit alpha-1H (Homo sapiens), O95180; Cav3.2-expressing cells; stronger effect = lower value; B-score at 10 µM; 100,000 compounds, 4% hits; AID 449739, 2010;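 active = single-dose well whose peak fluorescence ratio is a statistical outlier from its plate by either plate-standardised score or position-corrected B-score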
HCT116 PTEN-null: growth suppression of PTEN-null HCT116, primary screen, cell-based, CellTiter-Glo; HCT116 PTEN-null viability, 60 h; stronger effect = lower value; viability, % at 10 µM; 140,000 compounds, 1.2% hits; AID 827, 2007;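 active = viability at or below a set limit, 4 SD under the median of all tested compounds, cut at about 3.7% in these data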;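 note: PTEN knockout HCT116 line with beta catenin targeted HCT116 as companion control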
* marks the source's active call; other numbers are inactive results; · = not tested or not shown.

SMILES	bCat KO growth	H69AR inhibit	Fibroblast inh	HUVEC inhibit	Cav32 inh	HCT116 PTEN-null
CCOC(=O)c1cc2c(=O)n3cccc(C)c3nc2n(CC2CCCO2)c1=NC(C)=O (centres undefined)	·	52.4	100.2	105.1	5.12*	·
COc1ccc(C(N)=O)cc1N	94.5	·	·	·	0.0976	103.7
O=C(O)Cc1ccc(C(=O)c2ccccc2F)s1	87.1	98.1	102.4	103.2	-0.661	102.4
O=C(Nc1ncc(Br)s1)C(Cc1ccccc1)n1cccc1 (centres undefined)	58.2	71.2	88.0	46.3	-4.48*	56.3
O=C(Nc1ccc(Cl)c(C(F)(F)F)c1)[C@@H]1CC=C[C@@H]2CCN(C3CC3)C(=O)[C@@H]21	·	·	·	·	-0.434	·
CC1=C(C(=O)OCc2ccccc2)C(c2ccc(C)o2)C2=C(CCCC2=O)N1 (centres undefined)	98.2	88.1	97.3	109.9	-3.33	95.5
COC(=O)/C=C1/N/C(=N\c2nc(C)cc(C)n2)N(c2ccc(Cl)cc2)C1=O	69.7	·	·	·	·	83.3
CCc1c(C)c(C#N)c2nc3ccccc3n2c1N(C)C	89.8	53.0	89.4	92.2	1.08	98.3
C/C(=N\NC(=O)CN1CCOCC1)C(C)(C)C	95.6	·	·	·	0.68	96.1
COc1ccc(/C=N/c2oc(-c3ccccc3)cc2C#N)cc1	87.9	·	·	·	-0.665	93.9
CCOc1cc(-c2c(C)c(CC)nc(N)c2C#N)ccc1O	89.7	36.0*	95.5	91.6	-0.673	79.1
COCCN(C(=S)Nc1ccccc1OC)C(C)c1cccs1 (centres undefined)	83.0	·	·	·	·	74.4
CCOc1ccc(NC(=O)CN(C)c2nnnn2-c2ccccc2)cc1OCC	80.1	91.5	98.2	103.6	0.46	87.8
CN(C)C(=O)c1c2c(nc3ccccc13)-c1ccccc1CC2	87.9	·	·	·	0.122	88.6
Clc1ccc(-c2ccc(/C=N/Nc3cc(N4CCOCC4)nc(N4CCOCC4)n3)o2)cc1	42.5	29.5*	73.7	13.2*	0.208	39.2
CCC(OCC(O)CN1CCN(CCN2C(=O)c3cccc4cccc(c34)C2=O)CC1)c1ccccc1 (centres undefined)	5.9*	·	·	·	·	9.2
CC(C)(C)c1ccc(Cn2nnc3c(=O)[nH]c(C4CCCN(C(=O)Cc5cccs5)C4)nc32)cc1 (centres undefined)	80.7	16.8*	96.1	76.8	-1.87	41.0
FC(F)(F)C(Oc1nc(NC2CCCCC2)nc(N2CCOCC2)n1)C(F)(F)F	62.5	77.9	88.7	113.3	-4.86*	71.5
COc1ccc(C2CC(=O)C=C(NNS(=O)(=O)c3ccc(C)cc3)C2)cc1 (centres undefined)	100.7	·	·	·	·	90.9
COc1ccc(-c2nsc3c(N4CCN(S(=O)(=O)c5ccccc5)CC4)ncnc23)cc1	·	6.2*	90.2	72.7	·	·
COc1ccc(-c2cnnc(N/N=C/c3ccc(O)c(O)c3)n2)cc1	4.5*	·	·	·	·	2.9*
COc1[nH]c(/N=C/c2ccccc2)c(C#N)c1C#N	94.8	83.6	99.2	83.0	-5.92*	106.8
O=c1c(Cl)c(Cl)cnn1-c1ccccc1	0.9*	·	·	·	·	0.9*
Cc1nn2c(N3CCN(C4CCCC4)CC3)cc(C(C)(C)C)nc2c1-c1ccccc1	97.8	73.8	99.0	87.9	0.0907	112.2
c1cncc(-c2nnc3sc(C4CCCCC4)nn23)c1	102.3	71.7	105.4	103.5	3.23*	97.5
SMILES	bCat KO growth	H69AR inhibit	Fibroblast inh	HUVEC inhibit	Cav32 inh	HCT116 PTEN-null
COc1ccccc1N1CCN(C(c2cc3ccc(C)cc3[nH]c2=O)c2nnnn2C2CCCC2)CC1 (centres undefined)	3.0*	95.4	95.9	89.1	-2.3	8.2
CCOC(=O)C1C(=O)CC(C)(O)C(C(=O)OCC)C1c1ccc(N(CC)CC)cc1 (centres undefined)	88.6	72.5	95.4	95.8	-0.873	88.1
CCOC(=O)NC1(Nc2ccc(Cl)cn2)Oc2ccccc2O1	87.7	28.2*	96.1	78.9	1.29	87.3
CCCCNS(=O)(=O)c1ccc2nc(-c3cccnc3)cc(C(=O)NC(C)C)c2c1	68.2	·	·	·	·	69.3
O=C(CSc1nc(-c2ccc(F)cc2)cc(C(F)(F)F)n1)NCc1ccco1	104.3	87.1	97.6	97.0	-0.789	101.7
CC(C)(C)C(=O)Cn1c(=N)n(Cc2ccccc2Cl)c2ccccc21	87.1	73.0	95.1	116.3	-4.98*	87.9
CCCSc1nnc(NC(=O)Nc2ccccc2)s1	74.2	54.9	99.2	59.2	·	63.9
CCc1ccc(N(CC)C(=O)c2ccc3c(Cl)c4c(nc3c2)CCC4)cc1	20.4	·	·	·	-3.24*	29.0
CCOc1ccc(N2C(=O)c3ccc(C(=O)OCc4c(C)noc4C)cc3C2=O)cc1	98.6	35.8*	72.3	41.6	·	98.5
O=[N+]([O-])c1ccc(N2CCCCCC2)c([N+](=O)[O-])c1	90.4	·	·	·	-4.75*	82.6
COc1cccc(C(=O)Oc2ccccc2/C=C\C(=O)c2cc3ccccc3o2)c1	2.2*	·	·	·	·	1.1*
O=C1NC2(CCCCCC2)C(=O)N1Cc1ccc([N+](=O)[O-])cc1	87.9	·	·	·	·	81.9
O=C(Nc1ccccc1)c1ccc(N2CCN(c3ccccn3)CC2)c(S(=O)(=O)N2CCOCC2)c1	73.4	76.2	90.6	77.7	-1.6	85.2
CCOc1ccc(OCC)c(Nc2cc(C)nc3nc(C)nn23)c1	73.0	32.0*	87.5	66.4	·	59.0
CCOC(=O)c1sc(NC(=O)c2c(C)noc2C)c(C(=O)OCC)c1C	·	37.5*	91.5	80.6	·	·
O=C(NN=C1CCN(Cc2ccccc2)CC1)C(O)c1ccccc1 (centres undefined)	98.5	·	·	·	·	88.6
O=C(CN1C(=O)CCC1=O)Nc1nc(-c2ccc(Oc3ccccc3)cc2)cs1	88.8	·	·	·	·	88.9
Cn1c(=O)cc(SCC(=O)N2CCN(Cc3ccc4c(c3)OCO4)CC2)c2ccccc21	80.2	100.5	86.3	67.5	0.706	71.9
O=C(OCCN1C(=O)c2cccc3c(N4CCOCC4)ccc(c23)C1=O)c1cc(Cl)cc(Cl)c1	17.1	·	·	·	·	18.8
Cc1ccc(C)c(S(=O)(=O)Nc2ccc3scnc3c2)c1	29.9	16.6*	·	62.9	-4.57*	30.8
C=CCNC(=O)c1cccc(C(F)(F)F)c1	88.3	·	·	·	0.0293	90.6
O=[N+]([O-])c1ccc2c(c1)C(N1CCOCC1)/C(=C/COc1ccc(F)cc1)O2 (centres undefined)	73.8	·	·	·	-7.26*	75.5
Oc1cccc2ccc[n+](CC(O)Cn3c4ccccc4c4ccccc43)c12 (centres undefined)	62.4	·	·	·	·	67.4
Cc1ccc(NC(=O)CSc2nnc(-c3cccnc3)n2CCN2CCCCC2)cc1	92.6	·	·	·	·	92.0
CC(C)CC(=O)Nc1ccc(-c2nc3ccccc3c(=O)[nH]2)cc1	92.7	·	·	·	·	92.1
O=C(Nc1ccc(Cl)cc1)c1cc2nc(-c3ccco3)cc(C(F)(F)F)n2n1	68.2	·	93.6	59.4	0.793	72.3
